The source made the active and inactive calls. The calls are words filed in the database; no cut-off is given here.
Tests used:
Plasmodium falciparum [1] = experiment: Antimalarial activity against chloroquine-sensitive Plasmodium falciparum 3D7 infected in human erythrocytes assessed as inhibition of parasite growth after 72 hrs by SYBR Green I method; assay type: functional, organism-based; details: 3D7, 72 h
In short: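 P. falciparum 3D7 grown in human erythrocytes (2% hematocrit) in RPMI1640 with Hepes, hypoxanthine, glucose, bicarbonate and Albumax I under 5% CO2/5% O2/90% N2. 10 mM DMSO stocks, 3-fold serial dilutions. Quadruplicate wells at 0.5% parasitemia, 0.1% DMSO final, 72 h at 37 °C. SYBR Green I lysis buffer added, 1 h dark, fluorescence 497/520. IC50 by four-parameter logistic fit.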

HepG2 = experiment: Cytotoxicity against human HepG2 cells assessed as inhibition of cell viability after 72 hrs by PrestoBlue Cell Viability Reagent based assay; details: HepG2, 72 h
In short: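 HepG2 kept in DMEM with 10% FBS and L-glutamine on poly-D-lysine at 37 °C, 5% CO2. Seeded 10,000 cells/well, allowed to adhere at least 4 h, then exposed to compound for 72 h. PrestoBlue added for 30 min at 37 °C, fluorescence Ex 560/Em 590 nm. IC50 by nonlinear regression.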

Rattus norvegicus [2] = experiment: Oral bioavailability in Sprague-Dawley rat at 5 mg/kg by LC-MS analysis; assay type: ADME, organism-based; details: in vivo
[3] = Selectivity index, ratio of IC50 for human HepG2 cells to IC50 for chloroquine-sensitive Plasmodium falciparum 3D7 infected in human erythrocytes; assay type: toxicity, cell-based; details: read-out: Ratio IC50
Rattus norvegicus [4] = experiment: Volume of distribution in Sprague-Dawley rat at 1 mg/kg, iv and 5 mg/kg, po by LC-MS analysis; assay type: ADME, organism-based; details: in vivo
Plasmodium falciparum [5] = experiment: Antimalarial activity against multidrug-resistant Plasmodium falciparum Dd2 infected in human erythrocytes assessed as inhibition of parasite growth after 72 hrs by SYBR Green I method; assay type: functional, organism-based; details: Dd2, 72 h
In short: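 SYBR Green I growth assay in human erythrocytes. DMSO stocks (10 mM), 3-fold serial dilutions, then diluted 500-fold into medium and added in quadruplicate. Final conditions: 2% hematocrit, 0.5% parasitemia, 0.1% DMSO. Incubated 72 h at 37 °C. Lysis buffer with SYBR Green I added, 1 h at room temperature in the dark. Fluorescence read at 497/520 nm. IC50 from four-parameter logistic nonlinear regression.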

[6] = molecular target: Cathepsin D (Homo sapiens) (UniProt P07339); experiment: Inhibition of human recombinant cathepsin D using Mca-PLGL-Dpa-AR-NH2 as substrate up to 10 uM by FRET assay
Chain of Cathepsin D (Homo sapiens) (P07339 65-162 limits assumed): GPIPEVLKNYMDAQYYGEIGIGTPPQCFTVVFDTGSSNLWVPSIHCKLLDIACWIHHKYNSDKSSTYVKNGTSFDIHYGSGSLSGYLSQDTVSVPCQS
Chain of Cathepsin D (Homo sapiens) (P07339 169-412 limits assumed): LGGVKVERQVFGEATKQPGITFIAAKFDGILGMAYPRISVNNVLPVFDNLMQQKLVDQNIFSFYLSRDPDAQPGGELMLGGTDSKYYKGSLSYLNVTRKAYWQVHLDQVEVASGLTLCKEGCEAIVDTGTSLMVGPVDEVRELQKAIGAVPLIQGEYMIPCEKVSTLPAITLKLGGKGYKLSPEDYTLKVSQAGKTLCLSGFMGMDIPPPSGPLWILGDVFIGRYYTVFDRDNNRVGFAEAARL
In short: (§1)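 Recombinant human cathepsin D at 20 ng/µl and cathepsin E at 1 ng/µl, each activated 30 min at RT in 0.1 M NaOAc, 0.2 M NaCl, pH 3.5. FRET substrate added at 20 uM final. Run 60 min at RT, time-resolved fluorescence Ex/Em 360/460 nm. IC50 by nonlinear regression.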

Liver microsome [7] = experiment: Half-life in rat liver microsomes at 1 uM by LC-MS/MS analysis; assay type: ADME
In short: (§2)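 Compound at 1 μM with liver microsomes (mouse, rat or human), 1.2 mM NADPH, 3.3 mM MgCl2, 100 mM potassium phosphate pH 7.4, at 37 °C. Aliquots taken at 0, 5, 10, 20 and 30 min and quenched in ice-cold acetonitrile with internal standard. Centrifuged supernatant run by LC-MS/MS. Half-life from analyte/internal standard peak-area ratios.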

[8] = Half-life in Sprague-Dawley rat at 1 mg/kg, iv and 5 mg/kg, po by LC-MS analysis; assay type: ADME, organism-based; details: in vivo
[9] = molecular target: T1, Cathepsin E (Homo sapiens) (UniProt P14091); experiment: Inhibition of human recombinant cathepsin E using Mca-PLGL-Dpa-AR-NH2 as substrate up to 10 uM by FRET assay; in short: as §1
T1 sequence (whole entry): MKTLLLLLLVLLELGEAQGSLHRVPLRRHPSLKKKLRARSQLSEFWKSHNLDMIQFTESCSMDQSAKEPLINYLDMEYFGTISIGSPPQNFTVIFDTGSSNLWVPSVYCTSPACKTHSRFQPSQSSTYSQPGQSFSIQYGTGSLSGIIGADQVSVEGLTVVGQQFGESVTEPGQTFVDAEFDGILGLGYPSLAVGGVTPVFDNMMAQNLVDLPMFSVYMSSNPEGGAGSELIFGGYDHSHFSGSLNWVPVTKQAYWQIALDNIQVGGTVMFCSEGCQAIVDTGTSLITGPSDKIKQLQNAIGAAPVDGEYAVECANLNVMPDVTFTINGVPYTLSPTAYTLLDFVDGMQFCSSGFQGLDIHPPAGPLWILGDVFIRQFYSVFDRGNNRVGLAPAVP

Plasmodium [10] = experiment: Inhibition of Plasmodium plamepsin 4 using EDANS-CO-CH2-CH2-CO-ALERMFLSFP-Dap(DABCYL)OH as substrate up to 10 uM after 60 mins by fluorescence assay
In short: (§3)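 Recombinant PM-2 or PM-4, purified and activated at 0.3 mg/ml in pH 4.5 citrate, 0.1% Tween-20, 50 mM DTT for 40 min at RT. Then diluted in 50 mM sodium acetate pH 4.7, 0.01% Tween-20. Serially diluted compounds added, followed by peptide substrate at 20 μM final. Run 60 min at RT, fluorescence Ex/Em 360/535 nm. IC50 derived from the curve.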

Liver microsome [11] = experiment: Half-life in human liver microsomes at 1 uM by LC-MS/MS analysis; assay type: ADME; in short: as §2
[12] = molecular target: Beta-secretase 1 (Homo sapiens) (UniProt P56817); experiment: Inhibition of human recombinant BACE1 using Mca-SEVNLDAEFRK(Dnp)RR-NH2 as substrate up to 10 uM by FRET assay
Chain of Beta-secretase 1 (Homo sapiens) (P56817 whole entry): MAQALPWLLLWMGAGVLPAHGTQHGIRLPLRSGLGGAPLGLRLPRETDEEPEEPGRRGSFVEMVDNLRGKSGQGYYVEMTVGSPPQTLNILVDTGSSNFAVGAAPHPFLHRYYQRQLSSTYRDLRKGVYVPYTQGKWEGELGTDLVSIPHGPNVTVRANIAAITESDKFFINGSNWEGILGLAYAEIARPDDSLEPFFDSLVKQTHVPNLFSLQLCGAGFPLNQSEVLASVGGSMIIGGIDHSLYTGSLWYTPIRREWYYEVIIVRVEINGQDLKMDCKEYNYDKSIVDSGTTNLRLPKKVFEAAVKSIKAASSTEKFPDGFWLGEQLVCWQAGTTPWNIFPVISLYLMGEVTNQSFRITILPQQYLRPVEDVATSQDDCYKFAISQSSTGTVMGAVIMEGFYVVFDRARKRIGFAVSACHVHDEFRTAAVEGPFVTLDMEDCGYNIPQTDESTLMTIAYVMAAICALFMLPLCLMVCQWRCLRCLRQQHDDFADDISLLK
In short: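 Recombinant human BACE1 at 20 ng/µl, activated 15 min at RT in 100 mM sodium acetate pH 4.0. FRET substrate added at 20 uM final. Run 60 min at RT, time-resolved fluorescence Ex/Em 360/460 nm. IC50 by nonlinear regression.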

Plasmodium [13] = experiment: Inhibition of Plasmodium plamepsin 2 using EDANS-CO-CH2-CH2-CO-ALERMFLSFP-Dap(DABCYL)OH as substrate up to 10 uM after 60 mins by fluorescence assay; in short: as §3
Liver = experiment: Half-life in mouse liver microsomes at 1 uM by LC-MS/MS analysis; assay type: ADME; in short: as §2

Row | SMILES | IC50 (Plasmodium falciparum [1]) [µM] | also measured
1 | CCN1C(=O)N(CCC(C)C)C2(CCN(Cc3ccc(OC)cc3O)CC2)C1=O | 0.94 | 
2 | CCN1C(=O)N(CCC(C)C)C2(CCN(C(=O)c3cc(Cl)ccc3O)CC2)C1=O | > 10 | 
3 | CCN1C(=O)N(CCC(C)C)C2(CCN(C(=O)c3ccccn3)CC2)C1=O | > 10 | 
4 | CCN1C(=O)N(CCC(C)C)C2(CCN(Cc3cc(F)ccc3O)CC2)C1=O | 1.4 | 
5 | CCN1C(=O)N(CCC(C)C)C2(CCN(Cc3ccc(Cl)cc3O)CC2)C1=O | 2.1 | IC50 (HepG2): > 50 µM
6 | CCN1C(=O)N(CCC(C)C)C2(CCN(Cc3cccc(OC)c3O)CC2)C1=O | 6 | 
7 | CCN1C(=O)N(CCC(C)C)C2(CCN(Cc3cc(Cl)ccc3O)CC2)C1=O | 0.22 | F (Rattus norvegicus [2]): 10%; selectivity ratio [3]: > 100; Vd (Rattus norvegicus [4]): 3.7 L/kg; IC50 (Plasmodium falciparum [5]): 0.22 µM; inhibition [6]: inactive; t1/2 (Liver microsome [7]): 3 min; IC50 (HepG2): 37 µM; half-life [8]: 16.8 min; inhibition [9]: inactive; inhibition (Plasmodium [10]): inactive; t1/2 (Liver microsome [11]): 9 min; inhibition [12]: inactive; inhibition (Plasmodium [13]): inactive; t1/2 (Liver): 4 min
8 | CCN1C(=O)N(CCC(C)C)C2(CCN(Cc3c(O)cccc3Cl)CC2)C1=O | 0.41 | 
9 | CCN1C(=O)N(CCC(C)C)C2(CCNCC2)C1=O | > 10 | 
10 | CCN1C(=O)N(CCC(C)C)C2(CCN(Cc3cccc4cc[nH]c34)CC2)C1=O | 3.4 | 
11 | CCN1C(=O)N(CCC(C)C)C2(CCN(Cc3cc(Br)ccc3O)CC2)C1=O | 0.21 | 
12 | CCN1C(=O)N(CCC(C)C)C2(CCN(Cc3cc(Cl)cnc3N)CC2)C1=O | > 10 | 
13 | CCN1C(=O)N(CCC(C)C)C2(CCN(CCCO)CC2)C1=O | > 10 | 
14 | CC(C)CCN1C(=O)N(Cc2cccnc2)C(=O)C12CCN(Cc1cc(Cl)ccc1O)CC2 | 0.84 | 
15 | CCN1C(=O)N(CCC(C)C)C2(CCN(Cc3cccc4cccnc34)CC2)C1=O | > 10 | 
16 | CCN1C(=O)N(CCC(C)C)C2(CCN(Cc3cccnc3N)CC2)C1=O | > 10 | 
17 | CCN1C(=O)N(CC)C2(CCN(Cc3cc(Cl)ccc3O)CC2)C1=O | 6.7 | 
18 | CC(C)CCN1C(=O)NC(=O)C12CCN(Cc1cc(Cl)ccc1O)CC2 | > 10 | 
19 | CCN1C(=O)N(CCC(C)C)C2(CCN(Cc3ccccc3O)CC2)C1=O | 1.1 | 
20 | CCN1C(=O)N(CCC(C)C)C2(CCN(Cc3cc(C)ccc3O)CC2)C1=O | 0.88 | 
21 | CCN1C(=O)N(CCc2ccccc2)C2(CCN(Cc3cc(Cl)ccc3O)CC2)C1=O | 0.29 | 

— ChEMBL document CHEMBL3603824, “Evaluation of spiropiperidine hydantoins as a novel class of antimalarial agents” (Bioorg Med Chem, 2015)
